Data as given in ChEMBL document CHEMBL1127028, “Thromboxane receptor antagonism combined with thromboxane synthase inhibition. 5. Synthesis and evaluation of enantiomers of 8-[[(4-chlorophenyl)sulfonyl]amino]-4-(3-pyridinylalkyl)octanoic acid” (J Med Chem, 1993).

Experiments:
[1] = test system: Cavia porcellus; assay: Ex vivo Inhibition of U 46619-induced aggregation of guinea pig platelets at the dose of 3 mg/Kg po per hour expressed as concentration ratio (EC50 of drug/EC50 of control); assay type: functional
Procedure, shortened: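 Oral dosing of guinea pigs at 3 mg/kg, blood drawn 1 h later, then ex vivo U 46619-induced platelet aggregation measured. Concentration ratio is EC50 of U 46619 for the treated group over EC50 for vehicle controls (n = 22). 4–6 animals per group; values are mean ± SEM.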

[2] = species on record: Homo sapiens; assay: Inhibition of U 46619-induced Aggregation of human Washed platelets; assay type: functional
Procedure, shortened: (§1)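 Human platelets (washed, or platelet-rich plasma) were aggregated with U 46619, a TxA2/PGH2 mimetic. The test agent was titrated against this challenge and reported as an IC50.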

[3] = target: T1, Thromboxane-A synthase (Homo sapiens, UniProt P24557); assay: In vitro inhibition of thromboxane synthetase in microsomal platelet preparation
T1 sequence (P24557 whole entry): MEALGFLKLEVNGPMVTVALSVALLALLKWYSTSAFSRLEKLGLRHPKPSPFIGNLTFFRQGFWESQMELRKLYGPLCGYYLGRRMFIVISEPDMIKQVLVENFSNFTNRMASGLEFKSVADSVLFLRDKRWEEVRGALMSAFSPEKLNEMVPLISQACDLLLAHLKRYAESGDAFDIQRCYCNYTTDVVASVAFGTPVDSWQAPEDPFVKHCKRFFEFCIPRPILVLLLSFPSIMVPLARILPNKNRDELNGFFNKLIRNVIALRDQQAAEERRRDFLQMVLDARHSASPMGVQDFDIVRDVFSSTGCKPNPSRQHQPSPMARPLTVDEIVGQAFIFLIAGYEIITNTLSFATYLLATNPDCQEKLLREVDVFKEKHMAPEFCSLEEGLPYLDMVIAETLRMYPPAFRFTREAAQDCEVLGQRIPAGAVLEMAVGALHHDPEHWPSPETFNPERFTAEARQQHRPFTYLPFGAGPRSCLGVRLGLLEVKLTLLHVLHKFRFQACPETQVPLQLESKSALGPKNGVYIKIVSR

[4] = species on record: Homo sapiens; assay: Inhibition of U 46619-induced Aggregation of Human Platelet-rich Plasma; assay type: functional; procedure, shortened: as §1
[5] = test system: Cavia porcellus; assay: Ex vivo Inhibition of U 46619-induced aggregation of guinea pig platelets at the dose of 10 mg/Kg po per hour expressed as concentration ratio (EC50 of drug/EC50 of control); assay type: functional
Procedure, shortened: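 Guinea pigs dosed orally at 10 mg/kg; blood sampled 1 h post-dose and platelet aggregation induced ex vivo with U 46619. Result given as concentration ratio, EC50 of U 46619 in drug-treated animals divided by EC50 in vehicle controls (vehicle n = 22). Groups of 4–6 animals; mean ± SEM.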

[6] = species on record: Homo sapiens; assay: Inhibition of U 46619-induced Aggregation of Human Washed Platelets; assay type: functional; procedure, shortened: as §1

SMILES	IC50 [2] [nM]	IC50 [3] [nM]	IC50 [4] [nM]	IC50 [6] [nM]	Concentration ratio [1]	Concentration ratio [5]
O=C(O)CC[C@@H](CCCCNS(=O)(=O)c1ccc(Cl)cc1)CCOc1cccnc1	9	13	0.53	–	66	–
O=C(O)CCC(CCCCNS(=O)(=O)c1ccc(Cl)cc1)CCOc1cccnc1 (stereo unspecified)	–	2.6	0.28	–	>100	–
O=C(O)CC[C@@H](CCCCNS(=O)(=O)c1ccc(Cl)cc1)CCCc1cccnc1	26	4.5	0.55	–	–	54
O=C(O)CCC(CCCCNS(=O)(=O)c1ccc(Cl)cc1)CCCc1cccnc1 (stereo unspecified)	–	–	0.39	–	–	27

More lines, in order of falling IC50 [4], values ahead:

IC50 [2] [nM]	IC50 [3] [nM]	IC50 [4] [nM]	IC50 [6] [nM]	SMILES	Concentration ratio [1]	Concentration ratio [5]
–	5	0.38	11	O=C(O)CC[C@H](CCCCNS(=O)(=O)c1ccc(Cl)cc1)CCCc1cccnc1	–	43
10	3.5	0.32	–	O=C(O)CC[C@H](CCCCNS(=O)(=O)c1ccc(Cl)cc1)CCOc1cccnc1	90	–
